Measured values published in ChEMBL document CHEMBL1938254, “Semisynthetic neoboutomellerone derivatives as ubiquitin-proteasome pathway inhibitors” (Bioorg Med Chem, 2012).
Several values for one entry are separate records, joined by “and”; a condition that tells them apart may be missing. Equal values may be shown once.

Experiments:
[1] = test system: DLD-1; assay: Inhibition of 20S proteasome activity in human DLD1 cells transfected with 4Ub-Luc gene assessed as bioluminescence induction factor at 10 uM after 8 hrs by luciferase reporter gene assay relative to epoxomicin; assay type: cell-based
Summary of the method: (§1)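 Stably transfected DLD-1 cells expressing 4Ub-Luc reporter, cultured in MEM with 5% heat-inactivated serum. Seeded at 10⁴ cells/well and treated with compound or solvent for 8 h. Luciferase activity in lysates read by luminometer. Induction factor = signal of treated over untreated cells, normalised to epoxomicin at 10^-7 M run in parallel (set to 100). IF ≥10 counted active.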

[2] = test system: DLD-1; assay: Inhibition of 20S proteasome in human DLD1 cells transfected with 4Ub-Luc gene assessed as bioluminescence induction factor at 1 uM after 8 hrs by luciferase reporter gene assay relative to epoxomicin; assay type: cell-based; summary of the method: as §1
[3] = test system: DLD-1; assay: Inhibition of 20S proteasome in human DLD1 cells transfected with 4Ub-Luc gene assessed as bioluminescence induction factor at 0.5 uM after 8 hrs by luciferase reporter gene assay relative to epoxomicin; assay type: cell-based; summary of the method: as §1
[4] = test system: DLD-1; assay: Inhibition of 20S proteasome in human DLD1 cells transfected with 4Ub-Luc gene assessed as bioluminescence induction factor at 5 uM after 8 hrs by luciferase reporter gene assay relative to epoxomicin; assay type: cell-based; summary of the method: as §1
[5] = Inhibition of chymotrypsin-like activity of 20S proteasome in human DLD1 cells transfected with 4Ub-Luc gene using Succinyl-Leu-Leu-Val-Tyr-AMC as substrate after 6 hrs by spectrofluorometric analysis; assay type: cell-based; details: dld-1
Summary of the method: (§2)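 DLD-1 4Ub-Luc cells seeded at 10⁴ cells/well, exposed to compound or solvent for 6 h, then 30 min in reaction buffer (30 mM Tris–HCl pH 7.5, 1 mM ATP). Chymotrypsin-like and PGPH activities read with specific fluorogenic substrates.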

[6] = Inhibition of peptide-glutamyl-peptide-hydrolyzing activity of 20S proteasome in human DLD1 cells transfected with 4Ub-Luc gene using Z-Leu-Leu-Glu-AMC as substrate after 6 hrs by spectrofluorometric analysis; assay type: cell-based; details: dld-1; summary of the method: as §2
[7] = Cytotoxicity against human WM266.4 cells after 72 hrs by ATPlite assay; assay type: functional, cell-based; details: WM 266-4, 72 h
Summary of the method: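 WM-266-4 metastatic melanoma cells grown in DMEM with 10% fetal calf serum, 2 mM L-glutamine, fungizone and penicillin–streptomycin at 37 °C, 5% CO2. Seeded at 3 × 10⁴ cells/ml, left 24 h, then exposed to increasing compound concentrations for 72 h. Viability read as ATP level (ATPlite). IC50 from nonlinear sigmoidal fit with variable Hill slope; mean of two independent experiments.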

Compound | fold change (FC) [1] | fold change (FC) [2] | fold change (FC) [3] | fold change (FC) [4] | IC50 [5] | IC50 [6] | IC50 [7]
C=C(C(=O)[C@H](OC(C)=O)[C@@H](C)[C@H]1[C@@H](OC(C)=O)C[C@@]2(C)[C@@H]3CC[C@H]4[C@H](C)C(=O)C=C[C@@]45C[C@@]35CC[C@]12C)[C@@H](C)COC(=O)CCN(CC)CC | 2.7 | 26 | 1.5 | 11 | 10 µM | 9.4 µM | –
C=C(C(=O)[C@H](OC(C)=O)[C@@H](C)[C@H]1[C@@H](OC(C)=O)C[C@@]2(C)[C@@H]3CC[C@H]4[C@H](C)C(=O)C=C[C@@]45C[C@@]35CC[C@]12C)[C@@H](C)COC(=O)CN(C)C | 2.7 | 50 | 66 | 11 | 31 µM | 52 µM | 0.61 µM
C=C(C(=O)[C@H](OC(C)=O)[C@@H](C)[C@H]1[C@@H](OC(C)=O)C[C@@]2(C)[C@@H]3CC[C@H]4[C@H](C)C(=O)C=C[C@@]45C[C@@]35CC[C@]12C)[C@@H](C)CO [NEOBOUTOMELLERONE] | 4.4 | 48 | 2.1 | 37 | 16 µM | 23 µM | 2.8 µM
C=CC(=O)OC[C@H](C)C(=C)C(=O)[C@H](OC(C)=O)[C@@H](C)[C@H]1[C@@H](OC(C)=O)C[C@@]2(C)[C@@H]3CC[C@H]4[C@H](C)C(=O)C=C[C@@]45C[C@@]35CC[C@]12C | 2.2 | 20 | 1.4 | 18 | 14 µM | 13 µM | –
C=C(C(=O)[C@H](OC(C)=O)[C@@H](C)[C@H]1[C@@H](OC(C)=O)C[C@@]2(C)[C@@H]3CC[C@H]4[C@H](C)C(=O)C=C[C@@]45C[C@@]35CC[C@]12C)[C@@H](C)COC | – | 40 | 1.4 | 44 | 86 µM | 100 µM | –
C=C(C(=O)[C@H](OC(C)=O)[C@@H](C)[C@H]1[C@@H](OC(C)=O)C[C@@]2(C)[C@@H]3CC[C@H]4[C@H](C)C(=O)C=C[C@@]45C[C@@]35CC[C@]12C)[C@@H](C)COC(C)=O | – | 11 | 1.1 | 48 | 35 µM | 43 µM | 1.5 µM
C=C(C(=O)[C@H](OC(=O)CNC(=O)OC(C)(C)C)[C@@H](C)[C@H]1[C@@H](OC(C)=O)C[C@@]2(C)[C@@H]3CC[C@H]4[C@H](C)C(=O)C=C[C@@]45C[C@@]35CC[C@]12C)[C@@H](C)COC(C)=O | 1.6 | 69 | 76 | 3.4 | 17 µM | 23 µM | 1 µM
C=C(C(=O)[C@H](O)[C@@H](C)[C@H]1[C@@H](OC(C)=O)C[C@@]2(C)[C@@H]3CC[C@H]4[C@H](C)C(=O)C=C[C@@]45C[C@@]35CC[C@]12C)[C@@H](C)COC(=O)N1CCN(C)CC1 | – | – | – | – | 39 µM | 32 µM | 0.46 µM
C=C(C(=O)[C@H](OS(=O)(=O)O)[C@@H](C)[C@H]1[C@@H](OC(C)=O)C[C@@]2(C)[C@@H]3CC[C@H]4[C@H](C)C(=O)C=C[C@@]45C[C@@]35CC[C@]12C)[C@@H](C)COS(=O)(=O)O | 1.1 | 1 | 1 | 1 | > 1000 µM | > 1000 µM | –
COCC(C(=O)[C@H](O)[C@@H](C)[C@H]1[C@@H](OC(C)=O)C[C@@]2(C)[C@@H]3CC[C@H]4[C@H](C)C(=O)C=C[C@@]45C[C@@]35CC[C@]12C)[C@@H](C)CO (stereo not given in full) | 2.6 | 1.1 | 0.9 | 1.2 | – | – | –
C=C(C(=O)[C@H](O)[C@@H](C)[C@H]1[C@@H](OC(C)=O)C[C@@]2(C)[C@@H]3CC[C@H]4[C@H](C)C(=O)C=C[C@@]45C[C@@]35CC[C@]12C)[C@@H](C)COCOC(C)=O | 3 | 40 | 1.7 | 34 | 22 µM | 31 µM | –
C=C(C(=O)[C@H](OC(=O)CCC(=O)O)[C@@H](C)[C@H]1[C@@H](OC(C)=O)C[C@@]2(C)[C@@H]3CC[C@H]4[C@H](C)C(=O)C=C[C@@]45C[C@@]35CC[C@]12C)[C@@H](C)COC(C)=O | 3 | 69 | 2 | 16 | 12 µM | 10 µM | –
C=C(C(=O)[C@H](OC(=O)CNC(=O)OC(C)(C)C)[C@@H](C)[C@H]1[C@@H](OC(C)=O)C[C@@]2(C)[C@@H]3CC[C@H]4[C@H](C)C(=O)C=C[C@@]45C[C@@]35CC[C@]12C)[C@@H](C)COC(=O)CNC(=O)OC(C)(C)C | 17 | 47 | 4.3 | 33 | 21 µM | 38 µM | –
C=CCOC[C@H](C)C(=C)C(=O)[C@H](OC(C)=O)[C@@H](C)[C@H]1[C@@H](OC(C)=O)C[C@@]2(C)[C@@H]3CC[C@H]4[C@H](C)C(=O)C=C[C@@]45C[C@@]35CC[C@]12C | 19 | 15 | 1.8 | 49 | 100 µM | 100 µM | –
C=CCOC[C@H](C)C(=C)C(=O)[C@H](O)[C@@H](C)[C@H]1[C@@H](OC(C)=O)C[C@@]2(C)[C@@H]3CC[C@H]4[C@H](C)C(=O)C=C[C@@]45C[C@@]35CC[C@]12C | 1.5 | 49 | 3.7 | 13 | – | – | 0.78 µM
C=C(C(=O)[C@H](OC(C)=O)[C@@H](C)[C@H]1[C@@H](OC(C)=O)C[C@@]2(C)[C@@H]3CC[C@H]4[C@H](C)C(=O)C=C[C@@]45C[C@@]35CC[C@]12C)[C@@H](C)COC(=O)CCC(=O)O | 4.4 and 3.7 | 45 and 61 | 1.4 and 2 | 20 and 15 | 25 µM | 37 µM | –
C=C(C(=O)[C@H](OC(C)=O)[C@@H](C)[C@H]1[C@@H](OC(C)=O)C[C@@]2(C)[C@@H]3CC[C@H]4[C@H](C)C(=O)C=C[C@@]45C[C@@]35CC[C@]12C)[C@@H](C)COP(=O)(OCC)OCC | 2 | 43 | 3 | 16 | 19 µM | 91 µM | –
C=C(C(=O)[C@H](OC(C)=O)[C@@H](C)[C@H]1[C@@H](OC(C)=O)C[C@@]2(C)[C@@H]3CC[C@H]4[C@H](C)C(=O)C=C[C@@]45C[C@@]35CC[C@]12C)[C@@H](C)COC(=O)Nc1ccccc1 | – | 42 | 6.4 | 60 | > 1000 µM | > 1000 µM | 0.19 µM
C=C(C(=O)[C@H](O)[C@@H](C)[C@H]1[C@@H](OC(C)=O)C[C@@]2(C)[C@@H]3CC[C@H]4[C@H](C)C(=O)C=C[C@@]45C[C@@]35CC[C@]12C)[C@@H](C)COC(=O)CCC(=O)O | 3.5 and 5 | 62 and 46 | 6 and 2.6 | 11 and 18 | 61 µM | 47 µM | –
